The values that follow come from ChEMBL document CHEMBL3785029, “Synthesis and Characterization of Fatty Acid Conjugates of Niacin and Salicylic Acid” (J Med Chem, 2016).

Molecules are shown by their SMILES. Calls of active or inactive are those of the source. No cut-off for these calls is given here.

Series [1] is described as follows: AUClast in Sprague-Dawley rat at 100 mg/kg, po administered as single dose measured up to 6 hrs post dose by LC/MS/MS analysis. The series is classed as ADME, organism-based. Also noted: dose 100 mg/kg, time < 6 hr, route oral. To be noted: in vivo. In outline:
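Single oral dose to Sprague Dawley rats; plasma collected at 0.25, 0.5, 1, 2, 4 and 6 hr; analytes in plasma quantified by LC/MS/MS.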

Series [2] is described as follows: Plasma concentration in Sprague-Dawley rat at 300 mg/kg, qd administered through oral gavage for 7 days measured 2 hrs post last dose by LC/MS/MS analysis. Type of series: ADME, organism-based.
Series [3] has as its system Plasma. Briefly: Drug metabolism in Sprague-Dawley rat plasma assessed as niacin formation at 300 mg/kg, qd administered through oral gavage for 7 days measured 2 hrs post last dose by LC/MS/MS analysis. As to conditions: in vivo, BLD = below limit of detection. The series is classed as ADME, organism-based.
In series [4] the test system is Intestine. Briefly: Drug metabolism in Sprague-Dawley rat intestine assessed as niacin formation at 300 mg/kg, qd administered through oral gavage for 7 days measured 2 hrs post last dose by LC/MS/MS analysis. Type of series: ADME, organism-based. As to conditions: in vivo.
In series [5] the test system is Intestine. Briefly: Drug metabolism in Sprague-Dawley rat intestine assessed as niacin linker metabolite N-(2-aminoethyl)nicotinamide formation at 300 mg/kg, qd administered through oral gavage for 7 days measured 2 hrs post last dose by LC/MS/MS analysis. To be noted: in vivo. Type of series: ADME, organism-based.
Series [6] can be described thus: Cmax in jugular vein cannulated Sprague-Dawley rat at 30 mg/kg, po measured up to 140 mins. Type of series: ADME, organism-based. Also noted: dose 30 mg/kg, route oral. To be noted: jugular vein blood. In outline: (§1)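 Sprague Dawley rats surgically fitted with indwelling jugular vein and portal vein cannulas; oral dosing, then serial blood draws from both portal and jugular veins at 10, 20, 40 min and 1, 2, 4, 6 hr post dose; plasma analysed for parent and metabolites by LC/MS/MS.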

The test system of series [7] is Rattus norvegicus. Briefly: Cmax in portal vein cannulated Sprague-Dawley rat assessed as N-(2-aminoethyl)nicotinamide at 30 mg/kg, po measured up to 140 mins. Type of series: ADME, organism-based. Also on record: dose 30 mg/kg, route oral. As to conditions: in vivo. In short, it runs like this: as §1
Series [8] relates to Rattus norvegicus. Briefly: Cmax in jugular vein cannulated Sprague-Dawley rat assessed as N-(2-aminoethyl)nicotinamide at 30 mg/kg, po measured up to 140 mins. Type of series: ADME, organism-based. Also on record: dose 30 mg/kg, route oral. To be noted: in vivo. In outline: as §1
Series [9] deals with Rattus norvegicus. Briefly: Cmax in portal vein cannulated Sprague-Dawley rat assessed nicotinuric acid at 30 mg/kg, po measured up to 140 mins. Type of series: ADME, organism-based. Also on record: dose 30 mg/kg, route oral. As to conditions: in vivo. In short, it runs like this:
as §1

Series [10] deals with Rattus norvegicus. Briefly: Cmax in jugular vein cannulated Sprague-Dawley rat assessed nicotinuric acid at 30 mg/kg, po measured up to 140 mins. Type of series: ADME, organism-based. Also on record: dose 30 mg/kg, route oral. To be noted: in vivo. In short, it runs like this: as §1
A further series has as its system Mus musculus. Nature of the series: Inhibition of triglyceride levels in po dosed ApoE*3-Leiden mouse plasma administered for 16 weeks. The series is classed as functional, organism-based. In short, it runs like this:
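Transgenic ApoE*3-Leiden mice on high-cholesterol Western-type diet dosed over 16 weeks; plasma PCSK9, total cholesterol, triglycerides and lipoprotein profile (VLDL, LDL) assessed at study end.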

Series [11] has as its system Rattus norvegicus. Briefly: AUClast in Sprague-Dawley rat assessed as salicylate-linker metabolite N-(2-aminoethyl)-2-hydroxy-benzamide at 300 mg/kg, po measured up to 24 hrs post dose. Also on record: time < 24 hr, dose 300 mg/kg, route oral. To be noted: in vivo. The series is classed as ADME, organism-based. In outline:
(§2)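 Single oral dose of 300 mg/kg to Sprague Dawley rats. Plasma collected at 0, 0.5, 1, 2, 4, 8 and 24 hr. Analytes were the parent, the salicylate-linker and linker-DHA metabolites, salicylic acid and salicyluric acid; Cmax and AUClast derived.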

Series [12] has as its system Rattus norvegicus. Briefly: AUClast in Sprague-Dawley rat assessed as salicyluric acid at 300 mg/kg, po measured up to 24 hrs post dose. The series is classed as ADME, organism-based. Also on record: time < 24 hr, dose 300 mg/kg, route oral. As to conditions: in vivo. In outline:
as §2

A short description of series [13]: Drug uptake in Sprague-Dawley rat muscle at 300 mg/kg, po administered for 7 days measured 4 hrs post dose on day 7. Type of series: ADME, organism-based, Muscle tissue. To be noted: read-out: Drug uptake. In short, it runs like this:
(§3)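 Male Sprague Dawley rats, groups of 4, dosed orally at 300 mg/kg once daily for 14 days. Animals killed on days 1, 3, 7 and 14, with plasma, brain, epididymal fat, liver and muscle taken 4 hr after dosing. Parent, salicylic acid and salicyluric acid were measured.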

Another series concerns Brain. Nature of the series: Drug metabolism in Sprague-Dawley rat brain assessed as salicyluric acid formation at 300 mg/kg, po administered for 7 days measured 4 hrs post dose on day 7. To be noted: in vivo. The series is classed as ADME, organism-based. In short, it runs like this: as §3
The test system of series [14] is Rattus norvegicus. Briefly: AUClast in Sprague-Dawley rat assessed as salicylic acid at 300 mg/kg, po measured up to 24 hrs post dose. Type of series: ADME, organism-based. Also on record: time < 24 hr, dose 300 mg/kg, route oral. As to conditions: in vivo. In outline: as §2
In series [15] the test system is Muscle tissue. Nature of the series: Drug uptake in Sprague-Dawley rat muscle at 300 mg/kg, po administered for 14 days followed by 7 day washout cycle measured on day 21. Type of series: ADME, organism-based. To be noted: in vivo.
Series [16] relates to Muscle tissue. Briefly: Drug metabolism in Sprague-Dawley rat muscle assessed as salicylic acid formation at 300 mg/kg, po administered for 14 days followed by 7 day washout cycle measured on day 21. The series is classed as ADME, organism-based. To be noted: in vivo.
The test system of series [17] is Plasma. Nature of the series: Drug metabolism in Sprague-Dawley rat plasma assessed as (4Z,7Z,10Z,13Z,16Z,19Z)-N-(2-aminoethyl)docosa-4,7,10,13,16,19-hexaenamide formation at 300 mg/kg, po measured up to 24 hrs post dose. As to conditions: in vivo.

Regarding `CC/C=C\C/C=C\C/C=C\C/C=C\C/C=C\CCCC(=O)NCCNC(=O)c1cccnc1`, the AUC(0-t) – broadly, exposure summed from dosing to a finite time, without extrapolation to infinity – at 6 h in [1] was 172 ng·h/mL. For the same molecule, in series [2], the concentration at 2 h was found to be 13 ng/mL. Also, the Drug metabolism result is “BLD” with Plasma [3], 279 ng/g with Intestine [4] and 23899 ng/g in the series with Intestine [5]. In addition, the highest concentration (Cmax) – broadly, the peak of the concentration-time curve – stood at 35 ng/mL in series [6]; 2061 ng/mL in the series with Rattus norvegicus [7]; 336 ng/mL in the series with Rattus norvegicus [8]; 125 ng/mL in the series on Rattus norvegicus [9]; 135 ng/mL in the series with Rattus norvegicus [10]. Also, in the series on Mus musculus, the inhibition entry is “Active”.
`CC/C=C\C/C=C\C/C=C\C/C=C\C/C=C\C/C=C\CCC(=O)NCCNC(=O)c1ccccc1O` [EDASALONEXENT]: the AUClast with Rattus norvegicus [11] came to 2611 ng·h/mL; in the series on Rattus norvegicus [12], 2937 ng·h/mL; with Rattus norvegicus [14], 229 ng·h/mL. The concentration at 4 h in series [13] came out at 425 ng/g. Moreover, the Drug metabolism is 114.43 ng/g in the series on Brain, “metabolite_notdetected” with Muscle tissue [16] and “metabolite_notdetected” with Plasma [17]. The Drug uptake entry in the series on Muscle tissue [15] was “Not Active”.
